# Laboratory results: ChEMBL document CHEMBL1138216, “Design and synthesis of novel derivatives of the muscarinic agonist tetra(ethylene glycol)(3-methoxy-1,2,5-thiadiazol-4-yl) [3-(1-methyl-1,2,5,6-tetrahydropyrid-3-yl)-1,2,5-thiadiazol-4-yl] ether (CDD-0304): effects of structural modifications on the binding and activity at muscarinic receptor …” (J Med Chem, 2006)
# Substitutions are numbered along the chain they refer to. Activity calls are given as the source filed them. The rule behind the calls is not given here.
# Key:
# [1] = molecular target: T1, Muscarinic acetylcholine receptor M5 (Homo sapiens) (UniProt P08912); experiment: Agonist activity at human M5 receptor expressed in A9 L cells assessed as stimulation of phosphoinositide hydrolysis relative to carbachol; assay type: functional, cell-based; conditions: L929
# T1 sequence (whole entry): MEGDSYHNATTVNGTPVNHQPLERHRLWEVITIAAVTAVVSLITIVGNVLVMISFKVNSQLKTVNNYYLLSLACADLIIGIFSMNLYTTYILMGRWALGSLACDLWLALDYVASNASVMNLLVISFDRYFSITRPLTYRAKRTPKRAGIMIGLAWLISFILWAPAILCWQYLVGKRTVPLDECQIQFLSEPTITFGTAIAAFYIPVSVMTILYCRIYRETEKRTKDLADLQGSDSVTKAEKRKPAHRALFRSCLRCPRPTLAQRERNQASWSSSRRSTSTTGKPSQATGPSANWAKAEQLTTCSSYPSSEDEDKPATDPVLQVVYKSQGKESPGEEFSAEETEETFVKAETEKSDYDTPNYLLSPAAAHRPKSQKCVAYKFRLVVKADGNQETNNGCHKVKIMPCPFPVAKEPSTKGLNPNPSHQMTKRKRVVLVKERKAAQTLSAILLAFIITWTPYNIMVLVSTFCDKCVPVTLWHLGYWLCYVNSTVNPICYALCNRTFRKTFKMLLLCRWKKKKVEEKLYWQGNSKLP
# How it was run: (§1)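 A9 L cells stably expressing the receptor, seeded 24 h, labelled overnight with 10 µCi/mL [3H]inositol in inositol-free DMEM; ligands in HBSS with 10 mM LiCl, 20 mM HEPES, 37 °C, 1 h; formic acid extraction, inositol phosphates counted by SPA beads.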
# [2] = molecular target: T2, Muscarinic acetylcholine receptor M4 (Homo sapiens) (UniProt P08173); experiment: Activity at human M4 receptor assessed as inhibition of forskolin-stimulated cAMP accumulation relative to carbachol; assay type: functional
# T2 sequence (whole entry): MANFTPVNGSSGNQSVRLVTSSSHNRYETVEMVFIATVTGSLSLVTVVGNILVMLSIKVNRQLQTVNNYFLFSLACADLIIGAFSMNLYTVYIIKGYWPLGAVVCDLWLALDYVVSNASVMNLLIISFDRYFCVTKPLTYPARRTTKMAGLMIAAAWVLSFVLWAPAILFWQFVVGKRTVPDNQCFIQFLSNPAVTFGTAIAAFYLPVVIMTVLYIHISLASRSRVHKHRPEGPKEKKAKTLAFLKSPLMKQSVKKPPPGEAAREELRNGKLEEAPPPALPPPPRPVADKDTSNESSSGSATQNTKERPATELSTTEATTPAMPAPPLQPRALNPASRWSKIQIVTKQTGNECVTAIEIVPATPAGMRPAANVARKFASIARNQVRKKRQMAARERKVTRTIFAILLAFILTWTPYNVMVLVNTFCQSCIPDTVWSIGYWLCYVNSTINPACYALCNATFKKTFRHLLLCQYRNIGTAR
# [3] = molecular target: T3, Muscarinic acetylcholine receptor M1 (Homo sapiens) (UniProt P11229); experiment: Agonist activity at human M1 receptor expressed in A9 L cells assessed as stimulation of phosphoinositide hydrolysis relative to carbachol; assay type: functional, cell-based; conditions: L929; how it was run: as §1
# T3 sequence (whole entry): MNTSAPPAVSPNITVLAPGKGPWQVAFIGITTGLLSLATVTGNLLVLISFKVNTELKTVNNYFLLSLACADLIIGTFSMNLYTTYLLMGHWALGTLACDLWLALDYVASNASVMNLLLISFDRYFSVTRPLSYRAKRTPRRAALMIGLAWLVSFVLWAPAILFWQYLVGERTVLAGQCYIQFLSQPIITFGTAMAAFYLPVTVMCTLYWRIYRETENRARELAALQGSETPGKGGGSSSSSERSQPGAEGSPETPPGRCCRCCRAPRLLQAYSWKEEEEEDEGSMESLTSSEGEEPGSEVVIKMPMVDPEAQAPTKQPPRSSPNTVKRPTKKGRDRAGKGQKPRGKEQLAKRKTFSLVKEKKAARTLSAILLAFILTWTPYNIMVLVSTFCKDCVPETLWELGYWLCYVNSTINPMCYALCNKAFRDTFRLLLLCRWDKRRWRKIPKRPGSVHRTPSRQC
# [4] = molecular target: T4, Muscarinic acetylcholine receptor M1/M5 chimeric protein (Homo sapiens) (UniProt P11229+P08912); experiment: Agonist activity at human M1/M5(o2) chimeric receptor expressed in A9 L cells assessed as stimulation of phosphoinositide hydrolysis relative to carbachol; assay type: functional, cell-based; conditions: L929; how it was run: as §1
# [5] = test system: T5, Muscarinic acetylcholine receptor M1 (Homo sapiens), P11229 [Q185E]; experiment: Agonist activity at human M1 receptor Q185E mutant expressed in A9 L cells assessed as stimulation of phosphoinositide hydrolysis relative to carbachol; assay type: functional, cell-based; conditions: L929; how it was run: as §1
# T5 sequence (whole entry): T3 sequence (whole entry) with Q185E
# [6] = molecular target: T6, Muscarinic acetylcholine receptor M2 (Homo sapiens) (UniProt P08172); experiment: Activity at human M2 receptor assessed as inhibition of forskolin-stimulated cAMP accumulation relative to carbachol; assay type: functional
# T6 sequence (whole entry): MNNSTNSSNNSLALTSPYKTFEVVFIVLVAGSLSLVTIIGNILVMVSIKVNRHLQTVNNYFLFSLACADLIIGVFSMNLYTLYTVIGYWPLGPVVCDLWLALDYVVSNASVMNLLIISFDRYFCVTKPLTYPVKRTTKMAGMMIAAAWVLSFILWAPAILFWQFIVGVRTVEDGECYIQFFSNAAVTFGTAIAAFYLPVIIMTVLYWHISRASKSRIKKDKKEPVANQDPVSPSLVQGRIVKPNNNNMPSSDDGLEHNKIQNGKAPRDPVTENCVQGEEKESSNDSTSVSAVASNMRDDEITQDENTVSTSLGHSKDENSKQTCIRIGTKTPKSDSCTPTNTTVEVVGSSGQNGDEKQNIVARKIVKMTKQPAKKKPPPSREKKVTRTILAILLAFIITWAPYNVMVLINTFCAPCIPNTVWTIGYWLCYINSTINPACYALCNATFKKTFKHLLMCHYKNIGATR
# [7] = molecular target: T4, Muscarinic acetylcholine receptor M1/M5 chimeric protein (Homo sapiens); experiment: Agonist activity at human M1/M5(o3) chimeric receptor expressed in A9 L cells assessed as stimulation of phosphoinositide hydrolysis relative to carbachol; assay type: functional, cell-based; conditions: L929; how it was run: as §1
# [8] = molecular target: Muscarinic acetylcholine receptor M3 (Homo sapiens, UniProt P20309); experiment: Agonist activity at human M3 receptor expressed in A9 L cells assessed as stimulation of phosphoinositide hydrolysis relative to carbachol; assay type: functional, cell-based; conditions: L929; how it was run: as §1
# Muscarinic acetylcholine receptor M3, sequence (P20309 whole entry, looked up): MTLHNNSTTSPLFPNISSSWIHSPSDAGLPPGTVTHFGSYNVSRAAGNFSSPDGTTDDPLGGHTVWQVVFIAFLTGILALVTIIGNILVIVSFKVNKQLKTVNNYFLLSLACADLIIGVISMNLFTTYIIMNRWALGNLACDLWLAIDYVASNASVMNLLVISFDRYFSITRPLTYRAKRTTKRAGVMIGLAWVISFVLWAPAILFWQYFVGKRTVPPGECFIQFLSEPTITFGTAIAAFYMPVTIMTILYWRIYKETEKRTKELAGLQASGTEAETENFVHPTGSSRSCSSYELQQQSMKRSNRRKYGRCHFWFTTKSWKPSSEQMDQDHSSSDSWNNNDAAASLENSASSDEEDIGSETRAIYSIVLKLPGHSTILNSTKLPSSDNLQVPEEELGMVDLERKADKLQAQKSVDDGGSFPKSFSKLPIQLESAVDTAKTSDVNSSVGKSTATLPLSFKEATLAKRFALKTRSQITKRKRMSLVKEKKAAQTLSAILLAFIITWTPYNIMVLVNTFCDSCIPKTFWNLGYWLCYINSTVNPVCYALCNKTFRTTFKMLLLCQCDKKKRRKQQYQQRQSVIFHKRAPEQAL
Smax [1],Activity [6],Smax [8],SMILES,Imax [2],Smax [3],Smax [4],Smax [5],Smax [7],Activity [1],Imax [6],Activity [8]
43%,inactive,80%,CCCCCCOc1nsnc1C1=CCCN(C)C1 [XANOMELINE],77%,71%,75%,86%,21%,–,–,–
–,–,–,COc1nsnc1OCCOCCOCCOCCOc1nsnc1C1=CCCN(C)C1,40%,47%,20%,14%,9.7%,inactive,120%,inactive
